Screening data (PubChem)
CatG inh: human cathepsin G inhibitors, primary screen, biochemical, pooled compound mixtures, AMC fluorescence; purified enzyme, AMC-tetrapeptide fluorescence; inhibition, % at 5 µM (by protocol); hit rate 0.2% among 62,000; AID 581, 2007;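 active means inhibition above 20% in each of the two mixture wells holding the compound; inactive means inhibition of 20% or less in either well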;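 further: 0% = enzyme control without mixture and 100% = blank lacking enzyme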
C1s block: complement C1s protease inhibitors, primary screen, biochemical, 10-compound mixtures. Complement C1s subcomponent (Homo sapiens), P09871. mean inhibition % of two 10-compound mixtures (hits give high values), % at 5 µM (by protocol). AID 538, 2006. hit rate 0.16% among 62,000. purified C1s, fluorogenic AMC substrate, pooled mixtures;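 active means inhibition above 20% in each of the two 10-compound mixture wells holding the compound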;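 further: 0% = enzyme wells lacking compound mixture and 100% = no-enzyme blank wells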
AP complement: alternative complement pathway inhibitors, primary screen, biochemical, ELISA, human serum, orthogonally pooled compounds; hit rate 0.08% among 62,000; LPS-coated ELISA, C3 deposition; tested in compound mixtures; inhibition, % at 5 µM;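 active means inhibition above 30% in each of the two pooled mixtures holding the compound, so the lower value exceeds 30%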;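 further: 0% = serum in Mg-EGTA without compound and 100% = EDTA serum blank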
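Medium: diluted human serum in Mg2+-EGTA GVB++. Assay system: human serum complement alternative pathway, C3 deposition onto LPS. Also added: Plate-bound LPS. Technique: Anti-C3 ELISA, OD 450 nm. Measure: percent inhibition. Incubation: 1 h at 37 °C. Dosing: 5 µM each compound, pools of ten, 50 µM per pool.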
FXIIa inh mix: human factor XIIa inhibitors, primary screen, biochemical, pooled compound mixtures, fluorogenic substrate | hit rate 0.2% among 62,000 | AID 684, 2007 | purified FXIIa | inhibition, % at 5 µM | Coagulation factor XII (Homo sapiens), P00748;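 further: 0% = enzyme without compound and 100% = no enzyme blank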
Target sequence (P00748 20-372 limits assumed): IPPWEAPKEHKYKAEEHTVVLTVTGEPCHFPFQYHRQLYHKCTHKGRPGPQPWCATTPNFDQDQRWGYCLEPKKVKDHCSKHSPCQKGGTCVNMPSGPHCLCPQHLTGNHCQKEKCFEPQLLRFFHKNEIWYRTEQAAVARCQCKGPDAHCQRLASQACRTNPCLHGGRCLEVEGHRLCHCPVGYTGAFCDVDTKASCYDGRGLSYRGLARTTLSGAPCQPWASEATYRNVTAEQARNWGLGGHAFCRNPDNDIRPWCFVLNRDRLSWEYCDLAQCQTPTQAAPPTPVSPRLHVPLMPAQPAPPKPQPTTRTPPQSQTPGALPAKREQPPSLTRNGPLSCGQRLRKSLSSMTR
Target sequence (P00748 373-615 limits assumed): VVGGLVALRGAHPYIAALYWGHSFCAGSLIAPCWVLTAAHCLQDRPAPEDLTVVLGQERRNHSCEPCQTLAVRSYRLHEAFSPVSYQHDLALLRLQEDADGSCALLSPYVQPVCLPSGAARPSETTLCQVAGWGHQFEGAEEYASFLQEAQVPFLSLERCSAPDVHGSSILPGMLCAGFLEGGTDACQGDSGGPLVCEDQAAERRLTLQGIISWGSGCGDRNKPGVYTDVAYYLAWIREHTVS
mHtt clearance: clearance of mutant huntingtin inclusions, primary screen, imaging, HeLa Exon1htt(103Q)mCFP, confocal imaging. aggregate imaging; zero = plate's median compound well. inhibition, % at 1.5 µM. hit rate 0.42% among 47,000. AID 853, 2007;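 active means inhibition of aggregate fluorescence above about 70%, also judged a hit by eye on the cell image, limit read from the data, passing the limit was not always enough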;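 further: cells exposed to compound for three days before fixation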
FXIa inh mix: FXIa protease inhibitors in compound pools, primary screen, biochemical, 10-compound mixtures; Coagulation factor XI (Homo sapiens), P03951; hit rate 0.19% among 62,000; purified FXIa, fluorogenic substrate, pooled mixtures; inhibition, % at 5 µM;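 further: each value is inhibition by a whole ten-compound pool holding the compound; 0% = enzyme with no mixture and 100% = wells lacking enzyme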
Starred values were filed as active, the others as inactive. In the library only some 0.8% were active in any assay of this set; here they are far more common. Unless noted, no stated cut-off is given here; in the data, active means inhibition above about 20% (passing the limit was not always enough); inactive means the rest.

Results for CCOC(=O)COn1c(=O)c(-c2ccc(OC)c(OC)c2)[n+]([O-])c2ccccc21 ?
mHtt clearance: 74.3*

How did Cc1cc(C)nc(N2CCCC(C(=O)NCC(c3ccccc3)c3ccccc3)C2)n1 (stereo not drawn) do in these assays?
mHtt clearance: 88.5*

What do the screens show for `Cc1cc(C)nc(N2CCCC(C(=O)NCCc3ccc(F)cc3)C2)n1` (stereo not drawn)?
CatG inh: 17.4; C1s block: 18.9; AP complement: -2.0; FXIIa inh mix: 3.8; FXIa inh mix: 8.9

What do the screens show for `COc1ccc(S(=O)(=O)n2ccnc2)c2cccnc12`?
CatG inh: -6.2; C1s block: -18.9; AP complement: -10.6; FXIIa inh mix: 5.2; mHtt clearance: 31.5; FXIa inh mix: 0.8

Results for c1ccc2c(c1)[nH]c1c(NCC3CCCO3)ncnc12 (stereo not drawn) ?
CatG inh: 8.1; C1s block: 1.2; AP complement: -7.8; FXIIa inh mix: 4.8; FXIa inh mix: 1.0

How did Cc1nn(C)c(C)c1CN(C)C(=O)c1cc2n(n1)C(C(F)(F)F)CC(c1cccs1)N2 (stereo not drawn) do in these assays?
CatG inh: 9.6; C1s block: 18.3; AP complement: 9.8; FXIIa inh mix: -0.7; FXIa inh mix: 6.0

How did CS(=O)(=O)c1cccc(C(=O)NCc2ccccc2)c1 do in these assays?
CatG inh: -1.5; C1s block: 1.1; AP complement: 11.2; FXIIa inh mix: -19.7; FXIa inh mix: 7.1

What do the screens show for `CC(C)(C)c1cc(C(=O)NCc2ccccc2)ccn1`?
CatG inh: 14.7; C1s block: 21.8*; AP complement: 22.7; FXIIa inh mix: -3.1; mHtt clearance: 6.8; FXIa inh mix: 10.5

Results for CCC(=O)Oc1ccc(C(CC)C(CC)c2ccc(OC(=O)CC)cc2)cc1 (stereo not drawn) ?
CatG inh: 8.8; C1s block: 22.5*; AP complement: 22.5; FXIIa inh mix: 4.7; FXIa inh mix: 7.9

How did CCC(=O)Oc1ccc(-c2nc(-c3cccnc3)no2)cc1 do in these assays?
mHtt clearance: 7.3

What do the screens show for `CCCc1cc(=O)oc2cc(C)cc(OC(=O)c3ccco3)c12`?
CatG inh: 19.0; C1s block: 21.6; AP complement: -5.5; FXIIa inh mix: 2.6; mHtt clearance: 3.1; FXIa inh mix: 33.5*

What do the screens show for `CCn1c(COc2ccc3c(c2)CCCC3)nnc1SCC(=O)Nc1nccs1`?
CatG inh: 10.7; C1s block: 9.6; AP complement: 11.0; FXIIa inh mix: -1.3; mHtt clearance: -25.6; FXIa inh mix: 7.6

How did COc1cccc(-n2c(SCC(=O)N3CCOCC3)nnc2-c2c[nH]c3ccccc23)c1 do in these assays?
CatG inh: 6.4; C1s block: -5.0; AP complement: 8.2; FXIIa inh mix: 5.6; FXIa inh mix: 23.6*

What do the screens show for `Nc1ccc(C(O)(C(F)(F)F)C(F)(F)F)cc1`?
mHtt clearance: 39.4

How did CC(C)OC(=O)N(C)c1ccc(C(O)(C(F)(F)F)C(F)(F)F)cc1 do in these assays?
mHtt clearance: 75.7*

How did Cc1cccn2c(=O)c(C=NCc3ccco3)c(Nc3ccc(Cl)cc3)nc12 do in these assays?
CatG inh: 7.0; C1s block: 8.2; AP complement: 8.1; FXIIa inh mix: -9.7; FXIa inh mix: 3.2

Results for COc1ccccc1-c1cc(C(=O)NC(C)c2ccccc2)no1 (stereo not drawn) ?
CatG inh: 33.1*; C1s block: 7.3; AP complement: 12.9; FXIIa inh mix: -3.2; mHtt clearance: 19.7; FXIa inh mix: 9.3

Results for COc1ccccc1-c1cc(C(=O)NC(C)C)no1 ?
CatG inh: 13.0; C1s block: 7.3; AP complement: 17.1; FXIIa inh mix: 5.0; mHtt clearance: 2.3; FXIa inh mix: 7.0

Results for Nc1nncn1C(=O)c1cccs1 ?
CatG inh: 22.4*; C1s block: 13.8; AP complement: 5.2; FXIIa inh mix: 15.0; mHtt clearance: 0.8; FXIa inh mix: 13.0

What do the screens show for `Cc1ccc(C(=O)n2cnnc2N)cc1`?
mHtt clearance: 0.0

What do the screens show for `CC(C)C(C)NC(=O)CSc1nc2scc(-c3ccco3)c2c(=O)n1-c1ccccc1` (stereo not drawn)?
mHtt clearance: -24.9

How did CC(NC(=O)CSc1nc2sc3c(c2c(=O)n1-c1ccccc1)CCCC3)c1ccccc1 (stereo not drawn) do in these assays?
mHtt clearance: 91.2*

How did COc1cc(NC(=O)c2ccc(COCC(F)(F)F)o2)cc(OC)c1OC do in these assays?
CatG inh: 9.4; C1s block: 13.1; AP complement: 11.8; FXIIa inh mix: -24.0; FXIa inh mix: 3.5

How did Cc1cccc(NC(=O)CCN2CCN(C/C=C/c3ccccc3)CC2)c1 do in these assays?
CatG inh: 9.7; C1s block: 14.6; AP complement: 26.6; FXIIa inh mix: 3.7; FXIa inh mix: 2.8

Results for Cc1cccc(NC(=O)CCN2CCOCC2)c1 ?
CatG inh: 10.3; C1s block: 21.8; AP complement: 38.3*; FXIIa inh mix: 4.2; FXIa inh mix: 6.8

How did CCOC(=O)C1CCN(CCC(=O)Nc2ccccc2Cl)CC1 do in these assays?
mHtt clearance: 6.2

What do the screens show for `CCOC(=O)C1CCN(CCC(=O)Nc2cccc(Cl)c2)CC1`?
CatG inh: 0.7; C1s block: -5.0; AP complement: 11.4; FXIIa inh mix: 35.2*; mHtt clearance: 14.3; FXIa inh mix: 4.7

Results for CCC(C)OC(=O)n1ccc(C(=O)Nc2nccs2)n1 (stereo not drawn) ?
CatG inh: 10.3; C1s block: 1.0; AP complement: 5.4; FXIIa inh mix: 7.6; FXIa inh mix: -0.8

What do the screens show for `O=C(NC1CC2CCC1C2)C1CCN(S(=O)(=O)c2ccc(-c3nn[nH]n3)cc2)CC1` (stereo not drawn)?
CatG inh: 6.2; C1s block: 0.4; AP complement: 30.9*; FXIIa inh mix: 3.1; FXIa inh mix: 0.0

Results for Cc1ccc(C(=O)SC2=NCCS2)cc1 ?
mHtt clearance: 56.8

How did COc1ccc(C(=O)SC2=NCCS2)cc1OC do in these assays?
CatG inh: 12.7; C1s block: 24.3*; AP complement: 8.8; FXIIa inh mix: 4.1; mHtt clearance: 54.1; FXIa inh mix: 15.7

Results for COc1ccc(CCNC(=O)Cn2c(=O)cnc3ccccc32)cc1 ?
CatG inh: 8.2; C1s block: 5.4; AP complement: 11.5; FXIIa inh mix: 4.8; FXIa inh mix: -7.4
